Active and inactive are the calls of the source. No cut-off for these calls is given here.
What was measured:
[1] = Drug metabolism in human hepatocytes assessed as oxidation; assay type: ADME, cell-based, Hepatocyte
[2] = system: Rattus norvegicus; assay: AUC (infinity) in Wistar-Han rat assessed as (R)-3-(5-fluoro-1H-indol-3-yl)pyrrolidine-2,5-dione at 3 mg/kg, po; assay type: ADME, organism-based; design: dose 3 mg/kg, route oral, time infinity; details: in vivo
[3] = system: Mus musculus; assay: Tmax in CD-1 mouse assessed as (R)-3-(5-fluoro-1H-indol-3-yl)pyrrolidine-2,5-dione at 3 mg/kg, po; assay type: ADME, organism-based; details: in vivo
[4] = Intrinsic apparent clearance in dog hepatocytes assessed per million cells; assay type: ADME, cell-based, Canis lupus familiaris, Hepatocyte
[5] = system: Canis familiaris; assay: Oral bioavailability in beagle dog assessed as (R)-3-(5-fluoro-1H-indol-3-yl)pyrrolidine-2,5-dione at 3 mg/kg; assay type: ADME, organism-based, Canis lupus familiaris; details: in vivo
[6] = target: T1, Cytochrome P450 2D6 (Homo sapiens, UniProt P10635); assay: Time-dependent inhibition of CYP2D6 (unknown origin); assay type: ADME
T1 sequence (P10635 whole entry): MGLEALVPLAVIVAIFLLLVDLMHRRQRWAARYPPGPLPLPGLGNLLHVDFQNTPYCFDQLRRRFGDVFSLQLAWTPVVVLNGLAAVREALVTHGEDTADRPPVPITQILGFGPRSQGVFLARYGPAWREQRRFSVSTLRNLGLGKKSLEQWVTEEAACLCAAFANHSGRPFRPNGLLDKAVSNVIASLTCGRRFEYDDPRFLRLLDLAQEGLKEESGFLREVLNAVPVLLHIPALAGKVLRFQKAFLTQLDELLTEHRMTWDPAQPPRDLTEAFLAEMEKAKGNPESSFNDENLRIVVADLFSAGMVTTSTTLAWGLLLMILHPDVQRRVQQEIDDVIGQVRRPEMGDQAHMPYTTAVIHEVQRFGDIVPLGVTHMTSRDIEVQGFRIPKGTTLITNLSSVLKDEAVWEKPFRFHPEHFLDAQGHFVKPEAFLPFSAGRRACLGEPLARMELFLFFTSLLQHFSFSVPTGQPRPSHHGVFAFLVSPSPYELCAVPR

[7] = system: B16-F10; assay: Antitumor activity against mouse B16/F10 tumor model administered as monotherapy; assay type: functional
[8] = target: T2, Cytochrome P450 1A2 (Homo sapiens, UniProt P05177); assay: Time-dependent inhibition of CYP1A2 (unknown origin); assay type: ADME
T2 sequence (P05177 whole entry): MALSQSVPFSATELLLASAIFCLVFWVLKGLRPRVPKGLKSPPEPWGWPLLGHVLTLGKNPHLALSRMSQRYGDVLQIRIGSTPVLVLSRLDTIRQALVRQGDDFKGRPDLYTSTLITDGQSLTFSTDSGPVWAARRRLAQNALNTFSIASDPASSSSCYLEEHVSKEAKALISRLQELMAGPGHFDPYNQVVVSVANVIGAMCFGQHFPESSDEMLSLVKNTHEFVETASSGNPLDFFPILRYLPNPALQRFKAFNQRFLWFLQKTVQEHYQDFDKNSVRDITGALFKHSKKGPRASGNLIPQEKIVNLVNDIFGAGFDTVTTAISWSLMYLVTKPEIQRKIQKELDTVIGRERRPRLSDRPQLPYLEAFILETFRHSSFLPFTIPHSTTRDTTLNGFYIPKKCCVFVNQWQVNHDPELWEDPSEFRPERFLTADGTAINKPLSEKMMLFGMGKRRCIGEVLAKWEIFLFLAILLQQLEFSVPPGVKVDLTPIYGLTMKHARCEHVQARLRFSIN

[9] = target: T3, Cytochrome P450 2C19 (Homo sapiens, UniProt P33261); assay: Time-dependent inhibition of CYP2C19 (unknown origin); assay type: ADME
T3 sequence (P33261 whole entry): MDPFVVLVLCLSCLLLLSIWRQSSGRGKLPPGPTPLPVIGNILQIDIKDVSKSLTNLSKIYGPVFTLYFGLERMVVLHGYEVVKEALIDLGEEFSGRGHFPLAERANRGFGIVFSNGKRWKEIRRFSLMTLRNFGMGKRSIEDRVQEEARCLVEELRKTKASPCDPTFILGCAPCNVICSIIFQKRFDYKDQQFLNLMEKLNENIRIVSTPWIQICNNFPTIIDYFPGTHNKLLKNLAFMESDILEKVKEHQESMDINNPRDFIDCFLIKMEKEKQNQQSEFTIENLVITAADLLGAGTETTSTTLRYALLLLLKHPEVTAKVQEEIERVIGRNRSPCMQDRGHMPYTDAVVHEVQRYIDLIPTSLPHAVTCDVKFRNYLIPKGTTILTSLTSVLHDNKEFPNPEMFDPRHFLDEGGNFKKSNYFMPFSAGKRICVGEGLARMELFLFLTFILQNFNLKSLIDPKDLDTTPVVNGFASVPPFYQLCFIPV

[10] = system: Hepatocyte; assay: Induction of CYP1A2 mRNA expression in human hepatocytes at <100 uM; assay type: ADME, cell-based
[11] = target: Cytochrome P450 3A4 (Homo sapiens, UniProt P08684); assay: Time-dependent inhibition of CYP3A4 (unknown origin); assay type: ADME
Chain of Cytochrome P450 3A4 (P08684 whole entry): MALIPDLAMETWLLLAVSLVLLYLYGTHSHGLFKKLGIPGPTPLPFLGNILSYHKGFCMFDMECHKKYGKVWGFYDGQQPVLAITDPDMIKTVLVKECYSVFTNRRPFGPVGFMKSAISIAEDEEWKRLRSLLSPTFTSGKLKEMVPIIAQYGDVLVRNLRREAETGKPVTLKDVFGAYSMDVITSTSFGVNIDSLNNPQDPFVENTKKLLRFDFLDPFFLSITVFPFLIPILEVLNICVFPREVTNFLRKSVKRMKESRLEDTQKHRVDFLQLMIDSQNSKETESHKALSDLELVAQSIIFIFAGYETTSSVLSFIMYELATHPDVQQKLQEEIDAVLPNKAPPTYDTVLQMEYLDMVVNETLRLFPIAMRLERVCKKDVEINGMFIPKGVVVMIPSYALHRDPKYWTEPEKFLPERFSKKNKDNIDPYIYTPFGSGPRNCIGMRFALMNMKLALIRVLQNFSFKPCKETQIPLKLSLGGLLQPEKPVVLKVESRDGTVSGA

[12] = Intrinsic apparent clearance in mouse hepatocytes assessed per million cells; assay type: ADME, cell-based, Hepatocyte
[13] = system: MC-38; assay: Antitumor activity against mouse MC38 tumor model administered as monotherapy; assay type: functional
[14] = target: T2, Cytochrome P450 1A2; assay: Inhibition of CYP1A2 (unknown origin); assay type: ADME
[15] = Total brain to plasma partition coefficient, Kp in po dosed rat assessed as (R)-3-(5-fluoro-1H-indol-3-yl)pyrrolidine-2,5-dione; assay type: ADME, organism-based
How it was run: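 Racemate dosed orally to rats; active enantiomer measured in brain, CSF and plasma; total brain/plasma ratio and unbound brain/unbound plasma ratio calculated.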

[16] = Drug excretion in rat urine assessed as (R)-3-(5-fluoro-1H-indol-3-yl)pyrrolidine-2,5-dione; assay type: ADME; details: in vivo
How it was run: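 Racemate dosed to rats (urine and bile collected) and to dogs (urine collected). The percentage of the dose excreted as unchanged (R)-enantiomer was measured.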

[17] = system: Rattus norvegicus; assay: Volume of distribution at steady state in Wistar-Han rat assessed as (R)-3-(5-fluoro-1H-indol-3-yl)pyrrolidine-2,5-dione at 1 mg/kg, iv by LC-MS/MS method; assay type: ADME, organism-based; details: in vivo
[18] = system: Rattus norvegicus; assay: Half life in Wistar-Han rat assessed as (R)-3-(5-fluoro-1H-indol-3-yl)pyrrolidine-2,5-dione at 1 mg/kg, iv by LC-MS/MS method; assay type: ADME, organism-based; details: in vivo
How it was run: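 Racemate given as a single 1 mg/kg IV dose to male CD-1 mice, Wistar-Han rats or beagle dogs (n=3 per species). Plasma levels of the (R)-enantiomer measured by chiral LC-MS/MS. Mean AUCinf, CLp, Vss and t1/2 reported.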

[19] = system: Canis familiaris; assay: Half life in beagle dog assessed as (R)-3-(5-fluoro-1H-indol-3-yl)pyrrolidine-2,5-dione at 3 mg/kg, po; assay type: ADME, organism-based, Canis lupus familiaris; details: in vivo
[20] = system: Mus musculus; assay: AUC (infinity) in CD-1 mouse assessed as (R)-3-(5-fluoro-1H-indol-3-yl)pyrrolidine-2,5-dione at 3 mg/kg, po; assay type: ADME, organism-based; design: dose 3 mg/kg, route oral, time infinity; details: in vivo
[21] = target: T3, Cytochrome P450 2C19; assay: Inhibition of CYP2C19 (unknown origin); assay type: ADME
[22] = target: T1, Cytochrome P450 2D6; assay: Time/NADPH-dependent inhibition of CYP2D6 (unknown origin); assay type: ADME
[23] = system: Mus musculus; assay: Volume of distribution at steady state in CD-1 mouse assessed as (R)-3-(5-fluoro-1H-indol-3-yl)pyrrolidine-2,5-dione at 1 mg/kg, iv by LC-MS/MS method; assay type: ADME, organism-based; details: in vivo
[24] = system: Rattus norvegicus; assay: Cmax in Wistar-Han rat assessed as (R)-3-(5-fluoro-1H-indol-3-yl)pyrrolidine-2,5-dione at 3 mg/kg, po; assay type: ADME, organism-based; design: dose 3 mg/kg, route oral; details: in vivo
[25] = target: T2, Cytochrome P450 1A2; assay: Time/NADPH-dependent inhibition of CYP1A2 (unknown origin); assay type: ADME
[26] = system: CT26; assay: Antitumor activity against mouse CT26 tumor model administered as monotherapy; assay type: functional
[27] = target: Voltage-gated inwardly rectifying potassium channel KCNH2 (Homo sapiens, UniProt Q12809); assay: Inhibition of human ERG up to 300 uM relative to control
Chain of Voltage-gated inwardly rectifying potassium channel KCNH2 (Q12809 whole entry): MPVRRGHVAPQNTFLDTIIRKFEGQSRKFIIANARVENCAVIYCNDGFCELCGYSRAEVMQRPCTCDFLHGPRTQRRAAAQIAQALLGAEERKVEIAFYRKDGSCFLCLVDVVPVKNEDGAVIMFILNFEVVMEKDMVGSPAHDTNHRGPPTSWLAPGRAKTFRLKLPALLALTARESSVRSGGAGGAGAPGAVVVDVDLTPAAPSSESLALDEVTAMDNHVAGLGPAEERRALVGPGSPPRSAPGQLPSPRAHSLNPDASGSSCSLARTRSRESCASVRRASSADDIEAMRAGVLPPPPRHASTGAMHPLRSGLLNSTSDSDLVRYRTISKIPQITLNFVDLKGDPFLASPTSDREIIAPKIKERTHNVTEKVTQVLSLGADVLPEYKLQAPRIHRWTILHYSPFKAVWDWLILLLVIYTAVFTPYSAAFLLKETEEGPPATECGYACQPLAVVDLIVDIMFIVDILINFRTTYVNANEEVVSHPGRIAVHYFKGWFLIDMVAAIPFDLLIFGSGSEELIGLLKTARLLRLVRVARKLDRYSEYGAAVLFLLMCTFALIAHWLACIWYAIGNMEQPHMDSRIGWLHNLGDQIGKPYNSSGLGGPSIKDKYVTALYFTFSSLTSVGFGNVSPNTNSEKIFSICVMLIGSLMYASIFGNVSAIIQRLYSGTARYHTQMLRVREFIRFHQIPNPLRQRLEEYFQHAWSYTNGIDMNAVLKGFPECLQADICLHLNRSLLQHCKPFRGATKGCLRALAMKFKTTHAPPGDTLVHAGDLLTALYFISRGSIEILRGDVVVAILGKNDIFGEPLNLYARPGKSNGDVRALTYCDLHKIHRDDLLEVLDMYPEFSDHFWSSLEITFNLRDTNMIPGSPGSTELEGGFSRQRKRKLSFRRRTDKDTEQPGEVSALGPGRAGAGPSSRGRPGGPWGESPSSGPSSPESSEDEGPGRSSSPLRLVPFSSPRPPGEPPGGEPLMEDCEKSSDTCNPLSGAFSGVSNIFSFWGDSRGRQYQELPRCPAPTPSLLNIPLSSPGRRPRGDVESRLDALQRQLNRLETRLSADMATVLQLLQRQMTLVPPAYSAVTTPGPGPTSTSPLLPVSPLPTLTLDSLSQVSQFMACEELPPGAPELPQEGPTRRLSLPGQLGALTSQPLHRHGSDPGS

[28] = Drug metabolism in human hepatocytes assessed as hydrolysis; assay type: ADME, cell-based, Hepatocyte

Drug metabolism [1]: Metabolite_Detected
AUC [2]: 6940 ng·h/mL
Tmax [3]: 34.8 min
CLH(app) [4]: 10.3 µL/min
F [5]: 18.6%
TDI [6]: Not Active
TDI [8]: Not Active
TDI [9]: Not Active
Activity [10]: Not Active
TDI [11]: Not Active
CLH(app) [12]: 2.4 µL/min
IC50 [14]: > 100 µM
Kp [15]: 0.51
Drug excretion [16]: < 1 %ID
Vdss [17]: 0.639 L/kg
t1/2 [18]: 2.22 h
t1/2 [19]: 50.4 min
AUC [20]: 2170 ng·h/mL
IC50 [21]: 78 µM
inhibition (INH) [22]: Not Active
Vdss [23]: 0.787 L/kg
Cmax [24]: 985 ng/mL
inhibition (INH) [25]: Not Active
Drug metabolism [28]: Metabolite_Detected
SMILES: O=C1CC(c2c[nH]c3ccc(F)cc23)C(=O)N1 (stereo not drawn) [PF-06840003]
Activity [7]: Active
Activity [13]: Active
Activity [26]: Active
inhibition (INH) [27]: < 50%
